Results from ChEMBL document CHEMBL4196207, “Medermycin-Type Naphthoquinones from the Marine-Derived Streptomyces sp. XMA39” (J Nat Prod, 2018).
pIC50: −log10 of the molar value. Converted amounts (≈) assume the structure as drawn. Positions of bridges follow the written chain, without caps; N, C: chain ends. Non-standard residues stand in square brackets, D forms with d. Residues, ends and D or L forms follow the SMILES beside them. *: point of attachment. Octanoyl(6-Me) = CCC(C)CCCCC(=O)*; Dab = NCC[C@H](N)C(=O)O

Assays:
Escherichia coli = assay: Antimicrobial activity against Escherichia coli ATCC 25922 after 12 hrs by microdilution method; type: functional; conditions: ATCC 25922, 12 h
How it was run: (§1)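 Broth microdilution in 96-well plates. A 10 mg/mL DMSO stock was serially diluted in microbial cell suspension, 200 μL final. Plates were incubated at 37 °C for 12 h. MIC was read as the lowest concentration completely clear against a black background. Triplicate. E. coli strain ATCC 25922; C. albicans strain not specified.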

Staphylococcus aureus = assay: Antimicrobial activity against methicillin-resistant Staphylococcus aureus ATCC 43300 after 12 hrs by microdilution method; type: functional; conditions: ATCC 43300, 12 h
How it was run: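 Broth microdilution. Compound stock of 10 mg/mL in DMSO was serially diluted with microbial cell suspension to a series of concentrations in 96-well plates. Plates were incubated at 37 °C for 12 h. MIC is the lowest concentration that stays completely clear against a black background. Vancomycin served as positive control. Tests were run in triplicate.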

Candida albicans = assay: Antimicrobial activity against Candida albicans after 12 hrs by microdilution method; type: functional; how it was run: as §1
PC-3 = assay: Cytotoxicity against human PC3 cells after 72 hrs by SRB assay; type: functional, cell-based; conditions: PC-3, 72 h
How it was run: (§2)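 SRB assay. Cells were seeded 24 h, then given a range of compound concentrations for 72 h at 37 °C. Fixed with cold 10% TCA for 2 h at 4 °C, washed, stained with 0.4% SRB, rinsed with 1% acetic acid, and dye dissolved in 10 mM Tris. OD read at 515 nm. IC50 by the Reed–Muench method.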

[1] = molecular target: Rho-associated protein kinase 2 (Homo sapiens, UniProt O75116); assay: Inhibition of ROCK2 (unknown origin) using SKT S2 as substrate measured after 30 mins by HTRF assay
How it was run: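 HTRF KinEASE format. Compound dilutions were added to a substrate/enzyme/ATP mixture and incubated 0.5 h at 37 °C. SA-XL665 and STK antibody–cryptate were then added, followed by 1 h at room temperature before HTRF read-out. Triplicate.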

HCT-116 = assay: Cytotoxicity against human HCT116 cells after 72 hrs by SRB assay; type: functional, cell-based; conditions: HCT-116, 72 h; how it was run: as §2

Rho-associated protein kinase 2, sequence (O75116 whole entry): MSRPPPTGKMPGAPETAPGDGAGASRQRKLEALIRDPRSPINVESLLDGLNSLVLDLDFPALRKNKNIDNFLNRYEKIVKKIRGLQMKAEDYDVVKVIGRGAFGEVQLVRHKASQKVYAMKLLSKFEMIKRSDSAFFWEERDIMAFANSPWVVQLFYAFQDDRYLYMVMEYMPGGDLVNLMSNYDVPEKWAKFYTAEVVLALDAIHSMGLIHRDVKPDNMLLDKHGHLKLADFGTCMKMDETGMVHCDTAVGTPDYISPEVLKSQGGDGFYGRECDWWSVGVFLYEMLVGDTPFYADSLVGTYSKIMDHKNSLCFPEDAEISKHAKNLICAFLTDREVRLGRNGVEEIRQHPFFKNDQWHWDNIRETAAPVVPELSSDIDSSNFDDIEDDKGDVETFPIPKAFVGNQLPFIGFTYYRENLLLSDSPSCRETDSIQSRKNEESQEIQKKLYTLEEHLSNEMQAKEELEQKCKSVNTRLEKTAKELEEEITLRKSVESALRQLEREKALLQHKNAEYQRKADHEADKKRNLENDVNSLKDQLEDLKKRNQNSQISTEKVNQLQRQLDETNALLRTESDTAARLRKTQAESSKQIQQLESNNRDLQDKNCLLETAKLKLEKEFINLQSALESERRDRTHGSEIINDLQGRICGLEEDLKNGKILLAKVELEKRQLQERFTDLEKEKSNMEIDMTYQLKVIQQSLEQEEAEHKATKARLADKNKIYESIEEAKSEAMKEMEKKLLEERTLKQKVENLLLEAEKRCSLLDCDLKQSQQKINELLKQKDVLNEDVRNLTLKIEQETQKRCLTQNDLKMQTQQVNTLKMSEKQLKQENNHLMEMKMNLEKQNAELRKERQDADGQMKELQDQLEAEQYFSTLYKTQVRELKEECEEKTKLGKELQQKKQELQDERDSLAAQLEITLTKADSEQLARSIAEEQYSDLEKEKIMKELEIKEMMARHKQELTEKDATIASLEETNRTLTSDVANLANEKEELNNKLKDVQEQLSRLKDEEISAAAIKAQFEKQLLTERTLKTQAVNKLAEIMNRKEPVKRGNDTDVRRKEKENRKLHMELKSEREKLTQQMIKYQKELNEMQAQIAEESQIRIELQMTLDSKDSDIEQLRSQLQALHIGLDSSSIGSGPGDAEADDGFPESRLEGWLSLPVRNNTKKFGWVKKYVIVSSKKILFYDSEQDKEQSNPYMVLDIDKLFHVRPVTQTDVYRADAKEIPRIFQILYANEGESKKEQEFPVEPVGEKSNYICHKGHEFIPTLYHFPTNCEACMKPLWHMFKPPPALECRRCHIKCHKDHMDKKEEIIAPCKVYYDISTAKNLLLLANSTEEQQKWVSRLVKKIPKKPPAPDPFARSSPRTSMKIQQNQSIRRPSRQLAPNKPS

SMILES	MIC (Escherichia coli) [µg/mL]	MIC (Staphylococcus aureus) [µg/mL]	MIC (Candida albicans) [µg/mL]	pIC50 (PC-3)	pIC50 [1]	pIC50 (HCT-116)
COC(=O)C[C@H]1O[C@H](C)c2c(oc(=O)c3ccc([C@H]4C[C@@H](N(C)C)[C@H](O)[C@@H](C)O4)c(O)c3c2=O)[C@H]1O	10 (≈ 19.8 µM)	15 (≈ 29.7 µM)	10 (≈ 19.8 µM)	< 4.40	< 4.70	< 4.40
COC(=O)C[C@@H]1C[C@@]2(O)C(=O)c3ccc([C@H]4C[C@@H](N(C)C)[C@H](O)[C@@H](C)O4)c(O)c3C(=O)[C@]2(O)[C@@H](C)O1	5 (≈ 9.85 µM)	6 (≈ 11.8 µM)	9 (≈ 17.7 µM)	4.80	< 4.70	5.36
C[C@H]1O[C@@H]2CC(=O)O[C@@H]2c2oc(=O)c3ccc([C@H]4C[C@@H](N(C)C)[C@H](O)[C@@H](C)O4)c(O)c3c(=O)c21	8 (≈ 16.9 µM)	12 (≈ 25.3 µM)	7 (≈ 14.8 µM)	< 4.40	< 4.70	< 4.40
COC(=O)C[C@H]1OC(C)=C2C(=O)c3c(ccc([C@H]4C[C@@H](N(C)C)[C@H](O)[C@@H](C)O4)c3O)C(=O)C2=C1O	4 (≈ 8.21 µM)	3 (≈ 6.15 µM)	6 (≈ 12.3 µM)	4.72	5.05	5.54
CCC(C)CCCCC(=O)N[C@@H](CCN)C(=O)N[C@H](C(=O)N[C@@H](CCN)C(=O)N[C@H]1CCNC(=O)[C@H]([C@@H](C)O)NC(=O)[C@H](CCN)NC(=O)[C@H](CCN)NC(=O)[C@H](CC(C)C)NC(=O)[C@@H](Cc2ccccc2)NC(=O)[C@H](CCN)NC1=O)[C@@H](C)O (some centres not stated) ({Octanoyl(6-Me)}-[Dab]T[Dab][Dab][Dab][dF]L[Dab][Dab]T; lactam 4-C)	2 (≈ 1.66 µM)	–	–	–	–	–
C[C@@H]1[C@H](O)[C@@H](C)/C=C/C=C/C=C/C=C/C=C/C=C/C=C/[C@H](O[C@@H]2O[C@H](C)[C@@H](O)[C@H](N)[C@@H]2O)C[C@@H]2O[C@](O)(C[C@@H](O)C[C@@H](O)[C@H](O)CC[C@@H](O)C[C@@H](O)CC(=O)O[C@H]1C)C[C@H](O)[C@H]2C(=O)O [AMPHOTERICIN B]	–	–	2 (≈ 2.16 µM)	–	–	–
C[C@H]1O[C@@H]2CC(=O)O[C@@H]2C2=C1C(=O)c1c(ccc([C@H]3C[C@@H](N(C)C)[C@H](O)[C@@H](C)O3)c1O)C2=O [LACTOQUINOMYCIN]	2 (≈ 4.37 µM)	0.25 (≈ 0.546 µM)	5 (≈ 10.9 µM)	7.82	7.96	7.37
